{"data": "Published values of several laboratories", "JAK2": "Tyrosine-protein kinase JAK2 (JAK2, Homo sapiens, UniProt O60674)", "JAK2 JH1": "Tyrosine-protein kinase JAK2, JH1 (JAK2, Homo sapiens, UniProt O60674)"}
{"Compound": "CC(C)S(=O)(=O)c1ccc2nccc(Nc3ccc4sc(C5CCCC5)nc4c3)c2c1", "target": "JAK2", "test": "enzyme activity, inhibitor", "setting": "1 µM", "quantity": "activity vs control", "result": "98%"}
{"Compound": "C1=C/COCc2cc(ccc2OCCN2CCCC2)Nc2nccc(n2)-c2cccc(c2)COC/1", "target": "JAK2 JH1", "test": "cell-free assay", "setting": "0.1 µM", "quantity": "remaining signal", "result": "6.8%"}
{"Compound": "C=CC(=O)N1CCC([C@@H]2CCNc3c(C(N)=O)c(-c4ccc(Oc5ccccc5)cc4)nn32)CC1", "target": "JAK2 JH1", "test": "enzyme activity, inhibitor", "setting": "1 µM", "quantity": "inhibition", "result": "12%"}
{"Compound": "CN1CCN(C(=O)c2ccc(NC(=O)Nc3ccc(N(C)c4ccnc(Nc5ccc(CS(C)(=O)=O)cc5)n4)cc3)cc2)CC1", "target": "JAK2 JH1", "test": "cell-free assay, competition with immobilised ligand", "setting": "1 µM", "quantity": "remaining binding", "result": "4.7%"}
{"Compound": "C#Cc1cc(-c2cc(Nc3nc(N[C@@H](C)c4ccc(F)cn4)ncc3Cl)n[nH]2)ccc1C=O", "target": "JAK2", "test": "enzyme activity, inhibitor", "setting": "0.2 µM", "quantity": "inhibition", "result": "99.7%"}
{"Compound": "N#Cc1ccc(NC(=O)Nc2ccccc2)cc1", "target": "JAK2 JH1", "test": "cell-free assay, competition with immobilised ligand", "setting": "25 µM", "quantity": "remaining binding", "result": "86%"}
{"Compound": "CO[C@@H]1[C@H](N(C)C(=O)c2ccccc2)C[C@H]2O[C@]1(C)n1c3ccccc3c3c4c(c5c6ccccc6n2c5c31)C(=O)NC4", "target": "JAK2 JH1", "test": "enzyme activity, inhibitor", "setting": "1 µM", "quantity": "inhibition", "result": "100%"}
{"Compound": "CCCCC(=O)Nc1ccc(-c2ccc3ncn(CCC)c(=O)c3c2)cn1", "target": "JAK2 JH1", "test": "binding, competition with immobilised ligand", "setting": "0.5 µM", "quantity": "remaining binding", "result": "100%"}
{"Compound": "COc1ccc2oc(-c3ccc4nc(N)oc4c3)c/c(=N\\c3ccccc3NC(=O)CCN)c2c1", "target": "JAK2", "test": "binding", "setting": "1 µM", "quantity": "remaining binding", "result": "96%"}
{"Compound": "C[C@H]1CC[C@H](n2c3cnccc3c3cnc(Nc4ccc5c(n4)CCN(C(=O)CO)C5)nc32)CC1", "target": "JAK2 JH1", "test": "cell-free assay, competition with immobilised ligand", "setting": "1 µM", "quantity": "remaining binding", "result": "50%"}
